Calls of active or inactive are those of the source. No cut-off for these calls is given here.
Key:
HL-60 [1] = test: Inhibition of STAT3beta protein expression in p53-deficient human HL60 cells at 20 to 50 uM after 6 hrs by Western blot analysis; format: cell-based
COLO 205 = test: Anticancer activity against human COLO205 cells assessed as growth inhibition at 50 uM after 48 hrs by SRB assay; format: functional; settings: COLO 205, 48 h, read-out: GI
Summary of the method: (§1)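 Cells exposed to test compounds at 50 µM for 48 h. Read-out is percent growth inhibition, with SEM given. 5-Fluorouracil and adriamycin serve as reference agents.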

HL-60 [2] = test: Induction of apoptosis in p53-deficient human HL60 cells at 50 uM after 6 hrs by FITC-conjugated annexinV/PI-based flow cytometric analysis; format: functional
Summary of the method: (§2)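 HL-60 cells incubated with each analog at 50 µM for 6 h, stained with annexin V-FITC/propidium iodide and analysed by flow cytometry. Lower right quadrant is apoptotic, upper right post-apoptotic, upper left necrotic. Three experiments, with representative dot plots shown.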

SW-620 = test: Anticancer activity against human SW620 cells assessed as growth inhibition at 50 uM after 48 hrs by SRB assay; format: functional; settings: SW-620, 48 h, read-out: GI; summary of the method: as §1
[3] = biological target: Transcription factor p65 (Homo sapiens) (UniProt Q04206); test: Inhibition of NF-kappaB p65 subunit protein expression in p53-deficient human HL60 cells at 20 uM after 6 hrs by Western blot analysis; format: cell-based; settings: HL-60
Transcription factor p65 (Homo sapiens), sequence (Q04206 whole entry): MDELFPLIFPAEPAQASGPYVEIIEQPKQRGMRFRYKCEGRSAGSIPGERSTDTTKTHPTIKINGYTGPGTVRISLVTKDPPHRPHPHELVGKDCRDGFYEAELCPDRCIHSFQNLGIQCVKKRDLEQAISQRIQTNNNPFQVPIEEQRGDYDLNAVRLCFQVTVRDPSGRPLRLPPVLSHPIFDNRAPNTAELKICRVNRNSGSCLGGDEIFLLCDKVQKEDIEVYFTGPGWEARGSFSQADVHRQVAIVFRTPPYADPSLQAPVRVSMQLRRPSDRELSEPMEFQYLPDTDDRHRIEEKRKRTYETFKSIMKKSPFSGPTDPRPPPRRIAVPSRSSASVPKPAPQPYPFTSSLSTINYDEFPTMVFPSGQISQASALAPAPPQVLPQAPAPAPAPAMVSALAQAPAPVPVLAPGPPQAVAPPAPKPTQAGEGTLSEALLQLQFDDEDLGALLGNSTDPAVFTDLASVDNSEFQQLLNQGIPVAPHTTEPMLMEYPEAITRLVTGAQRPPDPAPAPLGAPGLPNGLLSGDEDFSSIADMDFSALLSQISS
Summary of the method: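 HL-60 cells treated with or without compound (20 and 50 µM) for 6 h. Total cell lysates (70 µg protein) are run on 10% SDS–PAGE and immunoblotted for NF-κB p50 and p65.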

HL-60 [4] = test: Induction of apoptosis in p53-deficient human HL60 cells assessed as post-apoptotic cells at 50 uM after 6 hrs by FITC-conjugated annexinV/PI-based flow cytometric analysis (reference value: 1 %); format: functional; summary of the method: as §2
HL-60 [5] = test: Induction of necrosis in p53-deficient human HL60 cells at 50 uM after 6 hrs by FITC-conjugated annexinV/PI-based flow cytometric analysis; format: functional, cell-based; summary of the method: as §2
HT-29 = test: Anticancer activity against human HT-29 cells assessed as growth inhibition at 50 uM after 48 hrs by SRB assay; format: functional; settings: HT-29, 48 h, read-out: GI; summary of the method: as §1
[6] = biological target: T1, Signal transducer and activator of transcription 6 (Homo sapiens) (UniProt P42226); test: Inhibition of STAT6 Tyr641 phosphorylation in p53-deficient human HL60 cells at 20 to 50 uM after 6 hrs by Western blot analysis; format: cell-based; settings: HL-60
T1 sequence (whole entry): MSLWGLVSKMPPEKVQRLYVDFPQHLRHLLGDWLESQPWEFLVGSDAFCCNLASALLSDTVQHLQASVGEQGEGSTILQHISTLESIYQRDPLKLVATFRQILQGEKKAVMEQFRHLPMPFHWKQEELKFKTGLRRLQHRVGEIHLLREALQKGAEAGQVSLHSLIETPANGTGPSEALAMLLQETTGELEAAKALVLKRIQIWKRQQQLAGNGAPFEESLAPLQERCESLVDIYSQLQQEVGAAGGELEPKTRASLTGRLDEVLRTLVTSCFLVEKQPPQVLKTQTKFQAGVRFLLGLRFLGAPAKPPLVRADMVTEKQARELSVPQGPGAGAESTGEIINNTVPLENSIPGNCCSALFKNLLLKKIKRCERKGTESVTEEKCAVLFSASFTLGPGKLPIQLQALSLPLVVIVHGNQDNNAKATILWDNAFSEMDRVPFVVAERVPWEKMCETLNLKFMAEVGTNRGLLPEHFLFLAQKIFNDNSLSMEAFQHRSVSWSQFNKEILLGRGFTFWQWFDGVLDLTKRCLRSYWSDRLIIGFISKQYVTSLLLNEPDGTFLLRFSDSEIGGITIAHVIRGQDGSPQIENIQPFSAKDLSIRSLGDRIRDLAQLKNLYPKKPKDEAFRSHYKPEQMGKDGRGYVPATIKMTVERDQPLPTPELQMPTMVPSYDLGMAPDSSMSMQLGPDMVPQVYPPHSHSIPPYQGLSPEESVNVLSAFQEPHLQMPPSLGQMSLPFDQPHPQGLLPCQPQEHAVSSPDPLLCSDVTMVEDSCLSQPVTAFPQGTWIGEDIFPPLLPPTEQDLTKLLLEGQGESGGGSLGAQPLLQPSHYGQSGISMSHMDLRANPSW

HL-60 [7] = test: Anticancer activity against human HL60 cells after 48 hrs by MTT assay; format: functional, cell-based; settings: HL-60, 48 h
Summary of the method: (§3)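 Cell proliferation measured by MTT. Cells are incubated with each analog for 48 h at the indicated concentrations, then MTT reduction is read as an index of viability. OD of the untreated control is taken as 100% viability, and IC50 is derived from this.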

[8] = Cytotoxicity against human HGF cells after 48 hrs by MTT assay; format: cell-based; summary of the method: as §3

- inhibition [3]: 90%
- inhibition [6]: Active
- IC50 (HL-60 [7]): 11 µM
SMILES: CCCC(=O)O[C@@H]1CC[C@@]2(C)[C@@H](CC[C@]3(C)[C@@H]2C(=O)C=C2[C@@H]4[C@@H](C)[C@H](C)CC[C@]4(C)CC[C@]23C)[C@@]1(C)C(=O)O
- inhibition (HL-60 [1]): Active
- inhibition of growth at 50 µM (COLO 205): 94%
- Activity (HL-60 [2]): 80%
- inhibition of growth at 50 µM (SW-620): 97%
- Activity (HL-60 [4]): 48%
- Activity (HL-60 [5]): inactive
- inhibition of growth at 50 µM (HT-29): 96%
- IC50 [8]: 80 µM

From ChEMBL document CHEMBL1932969, “Acyl derivatives of boswellic acids as inhibitors of NF-κB and STATs” (Bioorg Med Chem Lett, 2012)
